A short description of this series: Toxicity liver stage against HepG2, at 10uM. The series is classed as cell-based. Set-up: test concentration 10 uM, cell line HepG2-A16-CD81EGFP. The conditions noted are these: human, HepG2-A16-CD81EGFP cells; read-out: INHIBITION
The procedure, abridged: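 Uninfected HepG2-A16-CD81EGFP cells, 3 × 10^3 per well, 1536-well, plated on prespotted compound at 10 μM final, parasite-free screening media added to match infected plates; puromycin 10 μM positive, DMSO 0.5% negative; run in parallel with 48 h PbLuc assay at 37 °C, 5% CO2; viability by CellTiter-Glo luminescence, normalized to controls.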
`CCCOC(=O)NCCC1CN(c2cnn(C)c(=O)c2)CCO1` (stereo not given): the cytotoxicity at 10 µM turned out to be 5.31%.
`COc1cc(CN(C)C(=O)NCCC2CCCO2)ccc1SC` (stereo not given): the cytotoxicity at 10 µM was -13.8%.
Take `CNC(=O)[C@H]1C[C@@H]2CCN(Cc3nccs3)C[C@H]2O1`: the cytotoxicity at 10 µM was -75.9%.
Regarding `COc1ccc(NS(=O)(=O)C=c2[nH]c(=O)n3cccc3c2=O)cc1Cl`, the cytotoxicity at 10 µM was -1.47%.
Regarding `O=C(CN1CCCCC1Cn1cncn1)NCc1ccccn1` (stereo not given), the cytotoxicity at 10 µM was -4.02%.
On to `CCCc1nnc(C(=O)N(C)Cc2cnc3ccccn23)o1`, for which the cytotoxicity at 10 µM was -3.41%.
Turning to `CC(C)C(C(=O)N1CCN(c2nccs2)CC1)n1cncn1` (stereo not given), the cytotoxicity at 10 µM was -4.35%.
Turning to `CC1=N[C@@]2(CC[C@@H]3CN(CC(=O)N(C)C)C[C@@H]32)C(=O)N1CC1CC1`, the cytotoxicity at 10 µM is -3.9%.
In the case of `Cn1c(SCC(N)=O)nnc1-c1csc2c1CCCC2` it was 36.2%; in that of `Cc1noc(C)c1-c1cc(CCC2CN(C(=O)CN)CCO2)ncn1` (stereo not given), 2.89%.
As for `CN(Cc1nnc2n1CCC2)S(=O)(=O)c1cc(Br)ccc1Br`, the cytotoxicity at 10 µM was found to be 0.392%.
Regarding `CC(=O)N(Cc1ncc(C(C)C)o1)C1CCN(Cc2cc(C)no2)C1` (stereo not given), the cytotoxicity at 10 µM is -5.89%.
Take `Cn1c2c(ccc1=O)CCN(Cc1ccoc1)CC2`: the cytotoxicity at 10 µM is -153%.
Turning to `CN(Cc1cn2c(n1)CN(CC1CCOC1)CC2)Cc1ccco1` (stereo not given), the cytotoxicity at 10 µM is -82.9%.
Take `CCS(=O)(=O)Nc1ccn(Cc2cccc(F)c2)n1`: the cytotoxicity at 10 µM was determined as 6.22%.
For `CCC(NC(=O)C1CCN(S(C)(=O)=O)CC1)c1ccc(OC)c(OC)c1` (stereo not given), the cytotoxicity at 10 µM was -6.69%.
Then `c1cc(-c2noc(CN3CCc4c(ncn4C4CC4)C3)n2)cs1`, with 4.71%; and `CCO[C@H]1C[C@@H](O)C12CCN(C(=O)CN1CCCCCC1=O)CC2`, with 2.71%.
As for `CN(C)C[C@@H]1CCC[C@@H]2CN(c3cccnc3)C[C@@H]21`, the cytotoxicity at 10 µM was -11.9%.
Take `O=C(c1ccc(S(=O)(=O)N2CCNCC2)cc1)N1CCCC(O)C1` (stereo not given): the cytotoxicity at 10 µM amounted to 8.48%.
Regarding `CN(C)C(=O)COC[C@]12COC[C@H]1CN(Cc1ccoc1)C2`, the cytotoxicity at 10 µM is -1.56%.
Regarding `Cc1ccc(C)c(OCCC(=O)N2CCCN(CC(N)=O)CC2)c1`, the cytotoxicity at 10 µM is -8.54%.
As to `CN(C)c1ncc(NC(=O)c2cccc(Nc3cnn(C)c3)c2)cn1`, the cytotoxicity at 10 µM is -2.93%.
As to `CC(=O)N1CCC2(CCN(Cc3ccccn3)C2=O)C1` (stereo not given), the cytotoxicity at 10 µM was determined as 0.0869%.
As to `CN1CCN([C@@H]2CCN(C3CCOC3)[C@H]2Cc2cnn(C)c2)CC1` (stereo not given in full), the cytotoxicity at 10 µM stood at 6.28%.
Then `CNC(=O)c1cnc2n1CCN(C(=O)Cc1ccccn1)C2`, with 6.68%; and `CC(=O)N(Cc1c(F)cccc1F)C1CCCC1`, with -3.63%; and `CC(C)Cc1nc(CN2CCOC(Cn3cccn3)C2)no1` (stereo not given), with -28.9%.
`CN1Cc2ccccc2CC1C(=O)N1CCN(CCS(C)(=O)=O)CC1` (stereo not given): the cytotoxicity at 10 µM came out at 15.1%.
In the case of `Cc1cc(C(=O)N2C[C@@H]3COC[C@]3(c3nnc(C4CC4)o3)C2)on1`, the cytotoxicity at 10 µM is -10%.
In the case of `N#Cc1ccc(OC2CCN(CC(=O)NCC(F)(F)F)CC2)cc1` it was 11.9%.
For `Cc1noc(C)c1-c1cncc(C2CCCN2Cc2nccs2)n1` (stereo not given), the cytotoxicity at 10 µM is -14.2%.
`CCCN(C)CC1CCN(c2ccc(Br)c(C)n2)C1` (stereo not given): the cytotoxicity at 10 µM was determined as 14.8%.
For the compound `COCC(=O)NCC1(COc2cccnc2)C[C@@H](O)[C@@H](O)C1` (stereo not given in full), the cytotoxicity at 10 µM worked out at 2.52%.
In the case of `Cc1ccc(CN(C)C(=O)c2cc(Cn3ccnc3C(C)C)[nH]n2)o1`, the cytotoxicity at 10 µM came to 0.073%.
In the case of `COc1cccc2sc(OC3CN(C(=O)C4=COCCO4)C3)nc12`, the cytotoxicity at 10 µM was found to be 4.91%.
With `COC(C)c1noc(CN(C)c2ncccn2)n1` (stereo not given), the cytotoxicity at 10 µM was 7.33%.
For `CC(=O)N1CCCC2(C1)CN(C(=O)C1CCCCC1)CCO2` (stereo not given), the cytotoxicity at 10 µM was found to be 2.08%.
For the compound `CN(Cc1cnn(C)c1)CC1CCCN1c1cccnn1` (stereo not given), the cytotoxicity at 10 µM was -1.07%.
For the compound `O=C(c1[nH]nc(C2CC2)c1Cl)N1CCN(S(=O)(=O)c2ccccc2)CC1`, the cytotoxicity at 10 µM was 16%.
Then `CC/C=C(/C)C(=O)NS(=O)(=O)c1ccc(C#N)c(C(F)(F)F)c1`, with 2.99%.
Then `CCCC(=O)Nc1ccc(CC(=O)N(C)CCc2cn[nH]c2)cc1`, with 4.84%; and `CC(C)NC(=O)NCCCc1cccc(F)c1`, with -0.0328%.
As to `O=C(NCCCC(=O)N1Cc2ccccc2C1)NCc1ccsc1`, the cytotoxicity at 10 µM was -15%.
Take `Cc1oc(-c2ccoc2)nc1CN1CCC[C@H]1CO`: the cytotoxicity at 10 µM is -16.5%.
Turning to `O=C(C1CC1)N1CC[C@@H]2[C@H](CC1)N(Cc1cccnc1)CCS2(=O)=O`, the cytotoxicity at 10 µM is -1.84%.
Then `COc1cccc(OCc2nnc3n2N=C(C(C)(C)C)CS3)c1`, with 4.4%.
For the compound `COc1ccc(NC(=O)N2CCCC2c2ccco2)c(OC)c1` (stereo not given), the cytotoxicity at 10 µM came out at 10.8%.
Take `O=C(CCc1ccccc1F)NS(=O)(=O)c1ccc2c(c1)OCCO2`: the cytotoxicity at 10 µM was -18.6%.
`CC(C)CN1CCCC1c1ccc(C(=O)Nc2cc[nH]n2)s1` (stereo not given): the cytotoxicity at 10 µM turned out to be 10.3%.
In the case of `Cc1nccc(C(=O)NC(COCC(C)C)c2ccco2)n1` (stereo not given) it was -10.7%; in that of `O=C(NC1CCN(c2ncccn2)CC1)c1sccc1C1CC1`, -5.75%.
In the case of `CC(C)c1nc(C2CCCN(C(=O)c3ccc4[nH]cnc4c3)C2)no1` (stereo not given), the cytotoxicity at 10 µM is -3.87%.
Regarding `CC(C)n1cnnc1CN(C)Cc1cnc(-c2cccs2)nc1`, the cytotoxicity at 10 µM is 8.55%.
Regarding `O=c1cc2c(nn1CN1CCN(c3ccccc3)CC1)CCC2`, the cytotoxicity at 10 µM is 7.13%.
With `CN(CCNC(=O)c1cnc(-c2ccncc2)nc1)S(C)(=O)=O`, the cytotoxicity at 10 µM came out at 5.23%.
As for `Cc1c[nH]nc1C1CCN(C(=O)CC2CCCC2)C1` (stereo not given), the cytotoxicity at 10 µM is -4.15%.
As to `COCC(=O)N1CCCCC1c1nccc(C)n1` (stereo not given), the cytotoxicity at 10 µM is -14.6%.
`O=C(c1cn(-c2ccccc2)nn1)N1CCCC(n2cccn2)C1` (stereo not given): the cytotoxicity at 10 µM is -7.85%.
Consider `CN(CCO)CC1COCCN1C(=O)C1(c2cccs2)CCCC1` (stereo not given), for which the cytotoxicity at 10 µM was -9.06%.
On to `CC(C)[C@H]1CN(S(=O)(=O)c2cccnc2)C[C@@H]1N`, for which the cytotoxicity at 10 µM came to 1.31%.
For `CCCc1nc(C)c(C(=O)NCCn2nc3ccccn3c2=O)s1`, the cytotoxicity at 10 µM was -10.1%.
With `CCc1nccn1CC(=O)N1C[C@@H]2CC[C@H]1CN(S(=O)(=O)N(C)C)C2`, the cytotoxicity at 10 µM was -6.38%.
As to `Cc1ccc(NC2CCN(C(=O)c3cc[nH]n3)CC2)nn1`, the cytotoxicity at 10 µM is -15.2%.
Turning to `O=C(NCC1CC1)[C@H]1C[C@H]2OCC[C@H]2N(Cc2ccoc2)C1`, the cytotoxicity at 10 µM was -3.01%.
Regarding `Cc1cccc2c1nc(COCC(=O)O)n2-c1ccsc1`, the cytotoxicity at 10 µM is -0.793%.
For `O=C(NCC1CCC2(CC1)OCCO2)c1cccc(-n2cccn2)c1`, the cytotoxicity at 10 µM was 0.477%.
Consider `CC(C)Nc1nc(N2CCOCC2)nc2c1CN(Cc1ccoc1)CC2`, for which the cytotoxicity at 10 µM was 1.52%.
For the compound `Cc1cccc(CNC(=O)N(CCCO)C2CCc3ccccc32)n1` (stereo not given), the cytotoxicity at 10 µM was -10.5%.
Regarding `CCN(Cc1cccc2c1OCO2)C(=O)NCc1ccccn1`, the cytotoxicity at 10 µM came out at 1.48%.

(Values after ChEMBL document CHEMBL4513216, “Probing the Open Global Health Chemical Diversity Library for Multistage-Active Starting Points for Next-Generation Antimalarials” (ACS Infect Dis, 2020).)
